Compound activity deposited in PubChem BioAssay by several laboratories.
A selection: hits, their analogues and other compounds. The true share with any hit is near 1.9%.
Hsp70 activator – Hsp70 transcriptional activation, primary screen; activation, % at 10 µM; AID 1203; HeLa Hsp70 promoter luciferase reporter, luminescence; scaled: vehicle 0, proteasome-inhibitor control 100%; 200,000 tested, 0.04% active;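 active means activation above the mean across all tested compounds plus 3 SD, cutoff set per campaign, cut at about 5.5% in these data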;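 further: 100% = MG132 at 30 µM as the positive control and 0% = DMSO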
H9c2 TAG inh – inhibitors of triacylglycerol accumulation. AID 651582. inhibition, % at 12.5 µM. 230,000 tested, 0.66% active. H9c2 cells, Nile Red lipid (TAG) fluorescence; cells loaded with 200 µM oleic acid;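 active means pattern-corrected inhibition of lipid staining of at least 50% with the nuclear-stain viability signal not falling by more than 50%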;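 further: 0% = DMSO wells and 100% = triacsin C control wells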
Rad51 HR inh – blocks human Rad51 in homologous recombination. 200,000 tested, 0.085% active. inhibition, % at 10 µM. hRad51 DNA strand exchange, fluorescence dequenching. AID 1385. Q06609;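 active means inhibition above 40% at the single screening dose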;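 further: 0% = DMSO control wells and 100% = blanks with heterologous ssDNA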
Target sequence (Q06609 whole entry, looked up): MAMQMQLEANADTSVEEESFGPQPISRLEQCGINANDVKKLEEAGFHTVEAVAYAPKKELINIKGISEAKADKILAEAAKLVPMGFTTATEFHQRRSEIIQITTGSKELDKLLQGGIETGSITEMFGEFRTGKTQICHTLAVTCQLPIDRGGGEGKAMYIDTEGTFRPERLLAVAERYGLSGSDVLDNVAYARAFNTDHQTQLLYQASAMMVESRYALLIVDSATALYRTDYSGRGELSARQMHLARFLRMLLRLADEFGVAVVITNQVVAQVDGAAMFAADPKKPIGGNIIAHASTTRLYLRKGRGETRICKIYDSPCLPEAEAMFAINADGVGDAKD
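Test system: preformed human Rad51 ssDNA filaments; also added: Donor/quencher-labelled 47-bp dsDNA substrate; doses: 10 µM final, single point; times: 37 °C 15-min filament assembly, 30-min compound preincubation, 15-min exchange; detection: FRET fluorescence dequenching, excitation 485 nm, emission 520 nm; read-out basis: Fluorescence-based percent inhibition, control- and blank-normalised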
GAA850 FXN act – increases GAA850 frataxin promoter reporter activity; HEK293 lucGAA850 FXN promoter luciferase reporter, 24 h; percent of 10 µM SAHA response; activation, % at 6 µM; 360,000 tested, 0.56% active; AID 540364;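 active means activation above the average of all compounds screened plus 3 SD, cutoff fixed separately per campaign, cut at about 7.5% in these data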;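 further: 0% = DMSO wells and 100% = 10 µM SAHA wells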
ABHD5-PLIN5 inh – blocks binding of human ABHD5 to perilipin-5 | Q00G26+Q8WTS1 | Split G. princeps luciferase complementation, luminescence, 4 h | inhibition, % at 4 µM | 360,000 tested, 0.78% active | AID 602281;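 active means inhibition above the mean inhibition across every tested compound plus 3 SD, cut at about 22% in these data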;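 further: 0% = DMSO only wells and the 100% control is not disclosed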
HIF act – HIF pathway transcriptional activation | U2OS HRE-luciferase reporter, luminescence; normalized: DMSO 0%, desferrioxamine 100% | activation, % at 7.5 µM (by protocol) | 300,000 tested, 0.32% active;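 active means mean activation of at least 10% of the iron chelator positive control signal, with at least half of replicates also reaching 10%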
TAG conf – confirmation of triacylglycerol accumulation inhibitors | shares compounds with H9c2 TAG inh | H9c2 lipid accumulation, Nile Red fluorescence; cells loaded with 200 µM oleic acid | 990 tested, 71% active | inhibition, % at 12.5 µM | AID 651629;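 active means mean inhibition across replicates of 40% or more; inactive means mean inhibition below 40%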;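 further: plate controls were DMSO only wells for no effect and Triacsin C treated wells for full effect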
* hit, by the source's call; . = no result shown.

SMILES	Hsp70 activator	H9c2 TAG inh	Rad51 HR inh	GAA850 FXN act	ABHD5-PLIN5 inh	HIF act	TAG conf
CCc1nc(N2CCN(C(=O)c3ccccc3)CC2)c2c3c(sc2n1)CCCC3	-0.3	15.0	-29.7	1.9	4.5	-0.5	.
Cc1ccc(-c2csc(NC(=O)CSc3nc4ccccc4c(=O)n3CCCN(C)C)n2)cc1	0.1	70.4*	-150.9	3.5	6.8	2.4	82.8*
CCOc1cc(/C=N\NC(=O)c2ccc(NC(=O)C(C)(C)C)cc2)ccc1OC(=O)c1cccc(C)c1	-0.3	64.4*	5.0	-10.1	2.2	0.7	37.0
COc1ccc(CC(=O)NNC(=O)c2ccco2)cc1OC	.	.	.	1.7	1.8	-0.2	.
CCOc1ccc(NC(=S)Nc2ccc3nsnc3c2)cc1	-0.1	.	-54.2	1.6	-29.2	4.8	.
O=C(NCCCC(NC(=O)OCc1ccccc1)C(=O)O)OCc1ccccc1 (stereo unspecified)	.	.	.	2.1	-2.6	-0.3	.
O=C(Nc1cccc(-c2csc(Nc3ccc(Cl)cc3)n2)c1)c1cccc(C(F)(F)F)c1	.	54.0*	3.1	0.8	-10.3	1.7	65.2*
c1ccc(N=NC2=NN(c3ccccc3)CS2)cc1	.	95.6*	.	2.5	-1.1	.	112.8*
C[C@@H]1CN([C@H](C)CO)C(=O)c2c(c3ccccc3n2C)-c2ccccc2CO[C@H]1CN(C)Cc1ccc(Oc2ccccc2)cc1	.	59.1*	.	1.2	-0.4	.	73.7*
C=CCC[C@@H](Cc1ccc(F)cc1)C(=O)OC[C@@H](Cc1c[nH]c2ccccc12)NC(=O)[C@H](CC=C)CC(=O)N(CCO)Cc1ccccc1	.	56.9*	.	-10.4	-0.2	.	70.8*
O=C(NC(=S)NNC(=O)c1ccccc1F)c1cccnc1	.	2.9	-10.1	0.0	1.0	0.6	.
O=C(CNC(=O)C(c1ccccc1)c1ccccc1)N/N=C\c1ccc(C(=O)O)cc1	.	.	.	4.1	1.6	0.7	.
COc1ccc(S(=O)(=O)N2c3cc(Cl)ccc3Oc3nc4ccccc4nc32)cc1	0.1	52.0*	3.1	-2.5	7.7	0.4	28.5
COc1ccc2cc(Br)ccc2c1CC(=O)NC1CC(C)(C)NC(C)(C)C1	0.0	63.6*	-0.3	-2.1	7.3	-1.1	12.4
O=c1[nH]c(/C=C\c2ccc(O)c(O)c2)nc(O)c1[N+](=O)[O-]	.	-3.3	.	0.6	8.1	-0.5	.
COc1ccc(Nc2nc3cc(-c4sccc4C)sc3c(=O)n2C)cc1OC	.	57.3*	.	-1.9	-2.6	.	71.0*
CN1CCCC(n2nc(Cc3ccc(Cl)cc3)c3ccccc3c2=O)CC1 (stereo unspecified)	.	84.6*	1.2	-3.9	20.6	-0.3	40.0*
CCOc1ccc(C(=O)Nc2nnc(NC(=S)Nc3ccccc3)s2)cc1	-0.1	50.7*	-6.3	0.5	-2.0	1.6	41.7*
COC(=O)c1ccc(NC(=O)COc2ccc(C3C(C#N)=C(N)Oc4c3ccc3ccccc43)cc2OC)cc1 (stereo unspecified)	-0.1	50.4*	0.1	-3.3	-7.2	0.0	24.0
COCCOC(=O)c1[nH]c2c(c1C)C(=O)CC(c1ccccc1)C2 (stereo unspecified)	0.0	80.4*	.	1.8	-6.7	0.4	47.1*
O=C1N[C@@H](Cc2ccccc2)COC(=O)[C@@H](Cc2ccc(F)cc2)CC/C=C/C[C@@H]1CC(=O)N(CCO)Cc1ccccc1	.	55.0*	.	-2.7	2.0	.	43.7*
Cc1ccc(N2C(=O)NC(NC(=O)C(C)(C)C)(C(F)(F)F)C2=O)cc1C (stereo unspecified)	-0.3	1.4	15.2	2.6	5.4	-0.2	.
CCOC(=O)Nc1sc(C)nc1-c1ccccc1	0.1	.	3.4	2.8	2.6	0.3	.
Cn1nc(-c2ccc(Cl)cc2)c2cc(C(=O)NC3CC3)sc21	-0.3	76.1*	5.8	-1.9	-1.1	.	70.1*
Clc1ccc(OCCCNCc2ccccc2)c(Br)c1	-0.3	.	6.8	-2.3	-0.1	1.4	.
SMILES	Hsp70 activator	H9c2 TAG inh	Rad51 HR inh	GAA850 FXN act	ABHD5-PLIN5 inh	HIF act	TAG conf
O=C(CNCc1ccc(F)cc1)Nc1ccc(C(=O)N2CCCCC2)cc1	.	.	.	0.3	4.6	-0.3	.
CCN(CC)CCNC(=O)C(Cl)=C1C(Cl)=C(Cl)C(Cl)=C1Cl	.	77.9*	.	3.1	-0.4	.	73.9*
CSc1ccccc1NC(=O)CSc1cccc[n+]1[O-]	.	4.5	.	1.6	0.5	.	.
CCOC(=O)C(=O)N(C)c1c(CC)nc2c(OCCC3CCCCC3)cccn12	.	118.7*	.	0.0	5.2	.	7.3
CC(C)C(NC(=O)CN(c1ccc2c(c1)OCCO2)S(=O)(=O)c1ccccc1)C(C)C	.	0.3	.	-0.2	-4.1	-0.4	.
C(=N\n1cnnc1)/c1cn(Cc2ccccc2)c2ccccc12	-0.4	.	11.1	2.2	5.9	-0.5	.
CCCCCc1ccc(-c2cn(Cc3ccc(C(=O)c4ccccc4)cc3)nn2)cc1	.	60.8*	.	0.9	-1.9	1.3	51.0*
Cc1cccc(C)c1OC(=O)c1ccccc1	.	6.5	.	1.5	3.3	.	.
S=C(N/N=C/c1cccs1)NC1CC2CCC1C2 (stereo unspecified)	.	54.0*	5.8	3.1	-8.6	2.7	56.2*
Cc1cc2c(cc1C)CSC(c1ccccc1OC(=O)C(C)C)SC2	-0.1	52.4*	1.5	0.3	-0.8	0.3	23.6
COc1ccc(-c2nc(CSCC(=O)NCCC3=CCCCC3)c(C)o2)cc1OC	-0.2	1.1	-5.7	-0.1	3.7	0.7	.
CC(=O)Nc1ccc(SC[C@H](CC(C)C)N2CCN(CC(C)C)CCC2=O)cc1	.	67.5*	-0.3	-0.3	-8.1	0.4	1.0
COc1ccc(CCNC(=O)c2cc3c(cc2Cl)N2CCCCCC2=NS3(=O)=O)cc1	.	-15.7	.	0.7	8.1	-0.1	.
CC1CCCN(Cc2c(C(=O)N3CCc4ccccc4C3)nc3ccc(Cl)cn23)C1 (stereo unspecified)	.	.	.	-1.2	7.8	0.7	.
CSCC[C@H](N)C(=O)N1CCC(C(=O)N[C@@H](C)C(=O)NCc2ccc(F)cc2)CC1	.	.	.	-1.4	-7.8	0.3	.
CCn1c(SCC(=O)Nc2nc(-c3ccc(C)cc3)cs2)nnc1-c1ccccc1	-0.5	28.4	-2.6	-1.5	1.3	2.6	.
CCOc1ccc(NC(=O)[C@@H]2CCC(=O)N2C2OC(=O)c3ccccc32)cc1 (stereo partly specified)	.	.	.	0.9	5.7	0.3	.
COc1cccc(C2c3cc4c(cc3OC(NNC(N)=O)C2C)OCO4)c1O (stereo unspecified)	.	61.6*	.	-3.5	-4.8	.	51.9*
Cc1ccc(-c2cc(C(F)F)n3ncc(C(=O)Nc4c(C)nn(Cc5c(Cl)cccc5Cl)c4C)c3n2)cc1	-0.2	89.5*	3.9	-1.3	1.9	0.5	46.9*
